Data taken from PMC6036231 (Journal of immunology (Baltimore, Md. : 1950), 2018).
Blank lines part the entries; values can stand above or below the molecule they belong to.

What was measured:
PGE2-treated THP-1 cells = assay: Real-time chemotaxis; format: cell-based, human
In short: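 THP-1 cultured overnight with PGE2. Where stated, pre-incubated 15 min at room temperature with DMSO or 1 µM final antagonist. TAXIScan: 1 h migration at 37°C along gradients from 1 µl of 1 or 10 µM chemokine (1 µM CCL2 reference; no-stimulus basal). Frames every minute; cells tracked manually. FMI = y-axis distance/accumulated distance. Triplicate or quadruplicate runs per stimulus.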

THP-1 cells = assay: Real-time chemotaxis; format: cell-based, human; conditions: resting THP-1
In short: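 Resting THP-1 cells kept at 0.5 x 10^6/ml in supplemented RPMI 1640 with 10% FBS at 37°C, 5% CO2. TAXIScan: 1 h migration at 37°C along gradients from 1 µl of 1 µM or 10 µM chemokine (1 µM CCL2 reference); no-stimulus basal. Frames every minute; manual tracking. FMI = y-axis distance/accumulated distance. Pooled from 3 experiments, 3 movies per condition.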

primary human monocytes = assay: Real-time chemotaxis; format: cell-based; conditions: 1 μM ML145
In short: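 Monocytes isolated from healthy donor blood by negative selection (RosetteSep). Pre-incubated 15 min at room temperature in buffer with DMSO vehicle or 1 µM final antagonist. TAXIScan: 1 h migration at 37°C along gradients formed by 1 µl chemokine; no-stimulus basal. Images every minute; individual cells tracked manually; FMI parallel to gradient calculated per cell.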

human GPR35a [1] = molecular target: T1, human GPR35a (Homo sapiens, UniProt Q9HC97); assay: Inositol phosphate assay, GPR35a with Gq-G13 chimera; format: cell-based; conditions: 30 minutes
T1 sequence (Q9HC97 whole entry): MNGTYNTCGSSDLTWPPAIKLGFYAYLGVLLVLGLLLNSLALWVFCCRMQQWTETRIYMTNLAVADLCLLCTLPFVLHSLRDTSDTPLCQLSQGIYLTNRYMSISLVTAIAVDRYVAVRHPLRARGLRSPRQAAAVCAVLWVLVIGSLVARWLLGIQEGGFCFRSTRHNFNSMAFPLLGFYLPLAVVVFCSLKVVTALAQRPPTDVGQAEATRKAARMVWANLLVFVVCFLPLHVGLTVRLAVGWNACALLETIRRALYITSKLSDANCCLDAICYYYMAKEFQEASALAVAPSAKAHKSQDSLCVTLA

GPR35b = GPR35b (Homo sapiens, UniProt Q9HC97); assay: Inositol phosphate assay, GPR35b with Gq-Gi1/2 chimera; format: cell-based; conditions: 30 minutes
Sequence of GPR35b (Q9HC97 1-340 isoform Q9HC97-2): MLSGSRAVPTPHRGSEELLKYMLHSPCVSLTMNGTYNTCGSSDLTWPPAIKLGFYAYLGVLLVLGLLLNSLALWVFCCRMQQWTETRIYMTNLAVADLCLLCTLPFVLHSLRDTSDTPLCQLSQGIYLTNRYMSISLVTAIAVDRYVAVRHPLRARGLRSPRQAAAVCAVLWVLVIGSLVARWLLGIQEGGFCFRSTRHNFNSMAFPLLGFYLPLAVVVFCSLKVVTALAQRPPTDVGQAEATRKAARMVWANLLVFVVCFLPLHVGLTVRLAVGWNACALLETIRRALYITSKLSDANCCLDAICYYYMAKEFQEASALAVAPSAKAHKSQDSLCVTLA

human GPR35a [2] = molecular target: T1, human GPR35a; assay: Inositol phosphate assay, GPR35a with Gq-Gi1/2 chimera; format: cell-based; conditions: 30 minutes
3xHA-GPR35 = 3xHA-GPR35 (Homo sapiens, UniProt Q9HC97); assay: GPR35 endocytosis assay, L1.2 clone 23; format: cell-based; conditions: 37°C, 15 minutes
Sequence of 3xHA-GPR35 (Q9HC97 whole entry): as the sequence (Q9HC97 whole entry) above
In short: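 L1.2 clone stably expressing N-terminal 3xHA-GPR35 (G418 1 mg/ml selection, limiting-dilution cloning), 2 x 10^6 cells/ml in RPMI/0.1% BSA. Mixed with equal volume of buffer holding agonist (20, 10 or 2 µM reference agonist; 2 µM chemokine) or DMSO vehicle. Incubated 15 min at 4°C (basal) and 37°C (endocytosis). Surface receptor by flow cytometry: anti-HA (10 µg/ml), FITC secondary, TO-PRO3.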

rat GPR35 = rat GPR35 (Rattus norvegicus, UniProt Q33BM1); assay: BRET β-arrestin-2 recruitment assay, HEK293T cells, rat GPR35; format: cell-based
Sequence of rat GPR35 (Q33BM1 1-306): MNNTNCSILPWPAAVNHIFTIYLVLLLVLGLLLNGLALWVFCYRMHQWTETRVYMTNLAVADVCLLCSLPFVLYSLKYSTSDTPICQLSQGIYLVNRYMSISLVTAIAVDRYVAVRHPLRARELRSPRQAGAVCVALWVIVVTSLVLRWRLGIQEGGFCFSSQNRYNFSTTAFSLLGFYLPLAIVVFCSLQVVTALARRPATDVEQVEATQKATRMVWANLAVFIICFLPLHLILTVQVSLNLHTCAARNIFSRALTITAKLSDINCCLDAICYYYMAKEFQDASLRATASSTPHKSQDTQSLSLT

mouse GPR35 = mouse GPR35 (Mus musculus, UniProt Q9ES90); assay: BRET β-arrestin-2 recruitment assay, HEK293T cells, mouse GPR35; format: cell-based
Sequence of mouse GPR35 (Q9ES90 whole entry): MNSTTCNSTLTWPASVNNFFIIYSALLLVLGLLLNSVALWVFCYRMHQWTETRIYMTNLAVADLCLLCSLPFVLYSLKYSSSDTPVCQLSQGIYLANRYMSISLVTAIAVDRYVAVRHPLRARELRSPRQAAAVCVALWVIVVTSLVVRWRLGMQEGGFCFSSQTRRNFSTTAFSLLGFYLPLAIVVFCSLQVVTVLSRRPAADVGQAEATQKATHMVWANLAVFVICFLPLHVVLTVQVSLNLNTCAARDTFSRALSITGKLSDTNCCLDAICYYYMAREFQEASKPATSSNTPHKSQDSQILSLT
In short: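 HEK293T cells transiently transfected with polyethylenimine to co-express mouse GPR35 and β-arrestin-2, used 48 h after transfection. β-arrestin-2 recruitment read by bioluminescence resonance energy transfer.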

CCR1 = molecular target: T2, CCR1 (Homo sapiens, UniProt P32246); assay: Boyden chamber chemotaxis, CCR1 transfectants; format: cell-based; conditions: cleaved versus uncleaved chemokine
T2 sequence (P32246 1-355): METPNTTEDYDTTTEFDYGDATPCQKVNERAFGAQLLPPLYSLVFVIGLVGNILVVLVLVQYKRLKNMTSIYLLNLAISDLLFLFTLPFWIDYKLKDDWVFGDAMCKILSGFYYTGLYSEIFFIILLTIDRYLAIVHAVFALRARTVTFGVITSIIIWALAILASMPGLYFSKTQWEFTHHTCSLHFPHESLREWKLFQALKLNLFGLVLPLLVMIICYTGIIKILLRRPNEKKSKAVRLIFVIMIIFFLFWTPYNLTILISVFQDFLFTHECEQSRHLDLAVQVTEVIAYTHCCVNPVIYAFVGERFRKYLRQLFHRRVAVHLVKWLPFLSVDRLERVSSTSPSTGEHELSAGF
In short: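 Chemokine digested for 18 h at 37°C with 0.1-0.4 µg recombinant human chymase in 100 mM Tris-HCl (pH 7.8), 10 mM CaCl2; undigested half incubated alongside. Cleaved and uncleaved forms tested on CCR1 transfectants in 96-well Boyden chambers: 5 h migration, 37°C, 5% CO2. Migrated cells quantified by ATP luminescence (Cell Titer-Glo); chemotactic index = response/buffer-alone basal; n=3.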

[3] = molecular target: T3, recombinant human chymase (Homo sapiens, UniProt P23946); assay: Chemokine digestion with chymase, SDS-PAGE; format: biochemical; conditions: 18hr incubation, 37°C
T3 sequence (P23946 22-247): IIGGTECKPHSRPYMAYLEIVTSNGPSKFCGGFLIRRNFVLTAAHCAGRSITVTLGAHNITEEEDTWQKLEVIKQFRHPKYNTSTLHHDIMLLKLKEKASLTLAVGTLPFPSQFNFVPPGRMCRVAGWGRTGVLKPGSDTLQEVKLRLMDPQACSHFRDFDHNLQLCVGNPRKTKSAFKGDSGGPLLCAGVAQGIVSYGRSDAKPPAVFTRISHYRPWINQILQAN
In short: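 20 µg chemokine in 100 mM Tris-HCl pH 7.8, 10 mM CaCl2, split; one half given 0.1-0.4 µg chymase; both 18 h at 37°C. Samples in Tris-glycine SDS buffer heated 95°C 10 min, run on 4-12% Bis-Tris gels at 150 V for 50 min. Fixed in 25% isopropanol/10% acetic acid, stained with 0.25% Coomassie G-250 2 h, destained overnight; n=3.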

Molecule: CCL2: chemokine purchased from Peprotech EC
forward migration index (FMI‖) versus basal (PGE2-treated THP-1 cells; 1μM, PGE2-treated THP-1): significantly greater than the basal response | increase in the number of migrating cells versus basal (PGE2-treated THP-1 cells; 1μM, PGE2-treated THP-1): 6 fold | forward migration index (FMI‖) versus basal (THP-1 cells; 1μM): significant response | cell migration versus basal (THP-1 cells; gradient from 1μl of 1μM, 1 hour): many more cells were observed to migrate

Molecule: CC(/C=C1\SC(=S)N(CCCC(=O)Nc2ccc(C(=O)O)c(O)c2)C1=O)=C\c1ccccc1 [ML145]
effect of pre-exposure on response of cells to 1μM CXCL17 (PGE2-treated THP-1 cells; 1 μM ML145, 15 minutes pre-incubation): no inhibitory effect | effect of pre-treatment on monocyte migration to CXCL17 (primary human monocytes): unaffected

Molecule: N#Cc1cc(NC(=O)C(=O)O)c(Cl)c(NC(=O)C(=O)O)c1 [lodoxamide]
pEC50, inositol phosphate production (human GPR35a [1]): 9.13 +/- 0.24 | pEC50, inositol phosphate production (GPR35b): 9.05 +/- 0.07 | pEC50, inositol phosphate production (human GPR35a [2]): 8.64 +/- 0.08 | endocytosis of GPR35 (3xHA-GPR35; 1 μM and 10μM): Significant endocytosis | endocytosis of GPR35, direct comparison (3xHA-GPR35; 1 μM): significant endocytosis

EC50 (rat GPR35): 91.2 nM | EC50 (mouse GPR35): 1050 nM
Molecule: CCCOc1ccccc1-c1nc2nn[nH]c2c(=O)[nH]1 [zaprinast]

effect of chymase cleavage on chemotactic potency (CCR1): increased potency | cleavage by chymase [3]: cleaved
B1: CCL15: CC-chemokine with extended N-terminus, purchased from Peprotech EC (protein, UniProt Q16663 22-113, looked up)
C-C motif chemokine 15: QFTNDAETELMMSKLPLENPVVLNSFHFAADCCTSYISQSIPCSLMKSYFETSSECSKPGVIFLTKKGRQVCAKPSGPGVQDCMKKLKPYSI

effect of chymase cleavage on chemotactic potency (CCR1): increased potency | cleavage by chymase [3]: cleaved
B2: CCL23: CC-chemokine with extended N-terminus, purchased from Peprotech EC (protein, UniProt P55773 22-120, looked up)
C-C motif chemokine 23: RVTKDAETEFMMSKLPLENPVLLDRFHATSADCCISYTPRSIPCSLLESYFETNSECSKPGVIFLTKKGRRFCANPSDKQVQVCMRMLKLDTRIKTRKN
